High-throughput results (PubChem)
M18AAP inhibitor: PfM18AAP enzyme inhibition; recombinant PfM18AAP, H-Glu-NHMec fluorogenic cleavage; inhibition, % at 7.35 µM; hit rate 1.2% among 290,000;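 active means inhibition above the campaign mean inhibition over all tested compounds plus 3 SD, cut at about 28% in these data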;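 further: 0% = plate median of test compound wells and 100% = 2 mM ZnCl2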
Hep lipid drop: hepatic lipid droplet formation modulation. AML12 mouse hepatocytes, oleate lipid droplets, BODIPY imaging. inhibition, % at 6.5 µM. hit rate 0.4% among 240,000. AID 1656;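 active means lipid droplet intensity inhibited by at least 50%, with more than 500 cells counted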
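Assay system: AML12 mouse liver cells | Compound: 6.5 µM single-point dosing | Schedule: Overnight exposure | Technique: Fluorescence imaging, 20x objective, two fields per well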
RBBP9 inhibitor: human RBBP9 hydrolase inhibition. O75884. recombinant RBBP9, FP-Rh probe fluorescence polarization. inhibition, % at 7.94 µM. hit rate 0.2% among 220,000. AID 1515;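 active means inhibition above the campaign mean of all tested compounds plus 3 SD, cut at about 14% in these data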;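 further: plate controls were DMSO wells with RBBP9 for no effect and wells lacking RBBP9 protein for full effect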
Target sequence (O75884 whole entry, looked up): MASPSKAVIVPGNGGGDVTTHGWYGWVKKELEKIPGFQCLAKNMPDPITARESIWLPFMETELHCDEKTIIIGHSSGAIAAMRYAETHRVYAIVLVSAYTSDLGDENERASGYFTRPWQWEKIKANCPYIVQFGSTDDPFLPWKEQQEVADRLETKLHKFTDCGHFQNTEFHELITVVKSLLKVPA
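Material: RBBP9 protein. Amount: RBBP9 at 2.5 µM in dispensed solution, before mixing. Schedule: 30 min then 45 min, 25 °C. Medium: Tris buffer pH 8.0, NaCl, Pluronic. Measured by: fluorescence polarization. Measure: percent inhibition from mP, scaled between DMSO and no-protein wells. Replication: one well per compound.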
TNF necrop inh: TNF-alpha cell death inhibition in Jurkat FADD-/- cells. Jurkat FADD-/- TNF necroptosis rescue, ATP luminescence, 24 h; 0 = TNF only, 100 = no-TNF cells. hit rate 0.068% among 220,000. activation (protection from cell death), % at 10 µM;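 active means activation, meaning protection from cell death, of at least 50% relative to plate controls; inactive means activation below 50%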;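 further: necroptosis triggered by 40 ng/mL TNF-alpha added together with compound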
L929 necroptosis: blocks zVAD induced death of L929 cells | L929 zVAD necroptosis rescue, ATP luminescence, 24 h; with zVAD 60 µM | viability rescue, % at 10 µM | hit rate 0.38% among 220,000;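 active means activation, scaled between plate controls, above about 75%, limit read from the data; inactive means activation under that limit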;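 further: 0% = zVAD with DMSO and 100% = DMSO alone without zVAD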
Tb hexokinase: blocks Trypanosoma brucei hexokinase 1 activity | AID 1430 | recombinant TbHK1, G6PDH-coupled NADH A340 | hit rate 0.11% among 220,000 | inhibition, % at 10 µM;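 active means inhibition of 50% or more in the single-dose primary screen; inactive means inhibition below 50%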
zVAD death conf: confirmed blocker of zVAD induced death in L929 cells | shares compounds with L929 necroptosis | L929 zVAD-induced necroptosis rescue, ATP luminescence, 24 h | activation (protection from necroptosis), % at 10 µM | hit rate 16% among 760;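 active means mean protection from necroptosis of at least 50% over duplicate tests; inactive means mean protection below 50%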;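 further: 0% = cells with zVAD alone and 100% = vehicle cells without zVAD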
Starred values were filed as active, the others as inactive; nt = not tested or not shown. Hits are enriched below; roughly 2% of the tested compounds scored in any of these assays.

SMILES	M18AAP inhibitor	Hep lipid drop	RBBP9 inhibitor	TNF necrop inh	L929 necroptosis	Tb hexokinase	zVAD death conf
Fc1cccc(/C=N/Nc2ccc(Cl)nn2)c1	8.7	-22.2	nt	nt	nt	nt	nt
c1ccc(-n2cnc3cc(NCc4cccs4)ccc32)cc1	-2.3	nt	1.0	-6.5	84.8*	2.6	45.2
Cc1ccc(NC(=O)Nc2ccc3c(c2)OCO3)nc1	-1.2	5.6	-4.8	7.5	76.6*	7.1	1.2
CC(C)NCc1cc(Br)ccc1OCc1ccccc1	-1.7	2.4	4.5	0.4	-1.9	8.2	nt
O=C(Nc1cnccn1)Nc1ccccc1Cl	-0.5	9.3	-1.1	-2.4	79.3*	-6.6	1.5
Brc1ccc(COn2ccnc2)cc1	4.4	-1.8	1.0	61.3*	91.4*	6.1	74.9*
Cc1ccc(-c2csc(N)n2)s1	15.3	nt	-8.3	-0.5	1.2	-1.8	nt
N#CCc1ccc(NC(=O)/C=C/c2ccc([N+](=O)[O-])o2)cc1	-2.7	34.2	1.4	-12.7	84.6*	-16.1	0.5
COc1ccc(CC(=O)Nc2ccc(C(=O)Nc3nccs3)cc2)cc1OC	5.6	25.6	-14.7	13.7	82.8*	-4.3	63.2*
CC(=O)n1nc(-c2ccccc2)nc1NCc1cccs1	-4.9	1.5	-6.4	2.1	85.8*	-2.7	4.9
COc1ccc(N2C3=C(CC4=C2CC(C)(C)CC4=O)C(=O)CC(C)(C)C3)cc1	6.4	nt	4.8	2.3	95.0*	1.5	40.3
c1cnc2ccc(C(c3nnnn3C3CCCCC3)N3CCN(C4CCCCC4)CC3)cc2c1 (stereo unspecified)	4.2	nt	3.5	3.4	77.4*	2.3	69.6*
COc1cc2oc(-c3ccc(O)cc3)cc(=O)c2c(OC)c1O	33.0*	-0.1	1.2	-2.3	6.5	-56.8	nt
O=C(Nc1nccs1)c1ccc(N2C(=O)[C@@H]3[C@H](C2=O)[C@H]2C=C[C@@H]3C2)cc1	2.3	-4.9	-11.5	17.2	79.4*	-11.6	2.2
Cc1ccnc(NC(=O)Nc2cccc(F)c2)c1	2.7	-12.8	-2.8	7.4	92.0*	7.8	32.4
N=c1nc(N)nc2n1NC(c1ccc(F)cc1)=CS2	2.0	nt	-1.0	20.5	81.2*	-3.3	39.8
CCCCC(=O)NC(=S)NNC(=O)CC	-0.1	9.7	3.8	-0.5	-0.3	4.9	nt
O=C(Cc1ccc(F)cc1)Nc1cccc(-c2ccc3nncn3n2)c1	-0.2	2.3	-10.5	4.9	89.1*	-0.7	3.3
Cc1ccc(OCC(=O)Nc2ccon2)c([N+](=O)[O-])c1	-0.9	4.6	nt	nt	nt	nt	nt
COc1ccc2c(c1OC)C(=O)OC2CC(=O)c1ccc(O)cc1 (stereo unspecified)	3.2	nt	-2.8	1.3	0.9	-28.9	nt
C/C(=N/Nc1ncc(Br)cn1)c1ccc(Br)cc1	-1.0	8.1	nt	nt	nt	nt	nt
Cc1ccc(S(=O)(=O)NNc2ccccc2)c(C)c1	-8.2	29.4	1.4	2.3	1.5	34.8	nt
Cc1ccc(C(=O)Nc2nccs2)cc1	-4.7	16.0	-5.2	11.6	85.9*	-3.6	38.9
COc1ccccc1-n1nnnc1SCC(=O)Nc1ccc(C)c(N)c1	-21.2	-4.5	nt	nt	nt	nt	nt
Cc1ccccc1C(=O)Nc1ccccc1	-2.3	-0.2	-3.1	-2.9	0.8	1.7	nt
Cc1ccc(NC(=O)Nc2ccc(Cl)c(Cl)c2)nc1	-7.0	2.2	nt	nt	nt	nt	nt
CCN(c1ccccc1)S(=O)(=O)c1ccc(Cl)c(C(=O)NCC2CCCO2)c1 (stereo unspecified)	2.1	-10.1	3.0	0.1	-0.2	-6.5	nt
CN(c1ccc(C(=O)Nc2nccs2)cc1)S(=O)(=O)c1ccccc1	-5.6	-3.6	-3.1	48.7	88.6*	-2.6	85.9*
CCOc1ccccc1NC(=O)Nc1cnccn1	6.5	20.9	-2.4	-2.1	80.3*	-3.7	1.6
COc1ccccc1NC(=O)Cc1nnc(SCC(=O)Nc2nccs2)n1C	-5.1	9.2	nt	nt	nt	nt	nt
